From ChEMBL document CHEMBL2029271, “Design and synthesis of cannabinoid receptor 1 antagonists for peripheral selectivity” (J Med Chem, 2012)
pKi: −log10 of the molar value.

What was measured:
Cannabinoid receptor 1 [1] = target: T1, Cannabinoid receptor 1 (Homo sapiens, UniProt P21554); conditions: CHO-K1
Cannabinoid receptor 1 [2] = target: T1, Cannabinoid receptor 1; assay: biochemical; format: cell-based, CHO-K1
Cannabinoid receptor 2 = Cannabinoid receptor 2 (Homo sapiens, UniProt P34972); assay: Displacement of [3H]CP55940 from CB2 receptor expressed in CHO-K1 cells; format: cell-based
Homo sapiens = species on record: Homo sapiens; assay: Selectivity ratio of Ki for CB2 receptor to Ki for human CB1 receptor
MDCK = assay: Permeability from apical to basal side of MDCK cells expressing human mdr1 gene; format: ADME, cell-based, Canis lupus familiaris; conditions: dog
How it was run: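 MDCK-mdr1 cells grown 4 days to confluence on Transwell-type filters in DMEM/F12 with 10% FBS and antibiotics. Compound added apically at 3.16 μM in HBSS with 25 mM D-glucose, HEPES-buffered to pH 7.4; 1 hr at 37°C. Apical and basal samples collected and analysed by LC-MS/MS (MRM).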
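Throughout, for Ke: antagonism measured as blockade of CP55940-evoked intracellular Ca2+ rise, read fluorometrically, in cells additionally carrying Galphaq16.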

Sequence of Cannabinoid receptor 2 (P34972 whole entry): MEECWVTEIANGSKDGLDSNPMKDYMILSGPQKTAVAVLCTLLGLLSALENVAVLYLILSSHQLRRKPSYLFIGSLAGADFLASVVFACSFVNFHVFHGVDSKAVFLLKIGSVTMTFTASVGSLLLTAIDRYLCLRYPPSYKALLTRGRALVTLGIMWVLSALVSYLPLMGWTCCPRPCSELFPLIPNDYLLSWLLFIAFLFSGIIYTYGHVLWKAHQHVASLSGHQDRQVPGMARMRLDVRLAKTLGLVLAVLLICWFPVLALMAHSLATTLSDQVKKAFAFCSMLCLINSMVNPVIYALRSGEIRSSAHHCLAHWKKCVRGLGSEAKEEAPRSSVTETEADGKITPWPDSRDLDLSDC
T1 sequence (P21554 whole entry): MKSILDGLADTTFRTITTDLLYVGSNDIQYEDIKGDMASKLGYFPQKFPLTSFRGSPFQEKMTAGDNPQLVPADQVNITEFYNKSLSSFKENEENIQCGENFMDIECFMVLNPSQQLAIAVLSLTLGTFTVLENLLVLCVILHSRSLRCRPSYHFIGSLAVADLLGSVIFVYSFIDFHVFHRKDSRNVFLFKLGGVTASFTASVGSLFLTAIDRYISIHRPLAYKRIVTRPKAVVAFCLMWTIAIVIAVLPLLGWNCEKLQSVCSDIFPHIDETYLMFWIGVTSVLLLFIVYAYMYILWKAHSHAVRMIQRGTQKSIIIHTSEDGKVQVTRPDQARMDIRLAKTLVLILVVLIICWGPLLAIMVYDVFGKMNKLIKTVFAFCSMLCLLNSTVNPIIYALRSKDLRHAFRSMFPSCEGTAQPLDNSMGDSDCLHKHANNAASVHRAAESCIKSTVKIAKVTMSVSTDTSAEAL

Row | SMILES | Ke (Cannabinoid receptor 1 [1]) | pKi (Cannabinoid receptor 1 [2]) | pKi (Cannabinoid receptor 2) | Ratio Ki (Homo sapiens) | permeability (MDCK)
1 | CCCCNC(=O)N1CCC[C@H](NC(=O)c2nn(-c3ccc(Cl)cc3Cl)c(-c3ccc(Cl)cc3)c2C)C1 | 230 nM | – | – | – | –
2 | Cc1c(C(=O)NC2CCN(S(N)(=O)=O)CC2)nn(-c2ccc(Cl)cc2Cl)c1-c1ccc(Cl)cc1 | 592 nM | – | – | – | –
3 | CCCCNC(=O)NCC1CCC(CNC(=O)c2nn(-c3ccc(Cl)cc3Cl)c(-c3ccc(Cl)cc3)c2C)CC1 (stereo unspecified) | 274 nM | – | – | – | –
4 | CCNC(=O)N1CCC[C@@H](NC(=O)c2nn(-c3ccc(Cl)cc3Cl)c(-c3ccc(Cl)cc3)c2C)C1 | 171 nM | – | – | – | –
5 | Cc1c(C(=O)N[C@@H]2CCCN(C(=O)NC(C)(C)C)C2)nn(-c2ccc(Cl)cc2Cl)c1-c1ccc(Cl)cc1 | 268 nM | – | – | – | –
6 | Cc1c(C(=O)N2CCC(C(=O)O)(c3ccccc3)CC2)nn(-c2ccc(Cl)cc2Cl)c1-c1ccc(Cl)cc1 | 1170 nM | – | – | – | –
7 | Cc1c(C(=O)NC2CCNCC2)nn(-c2ccc(Cl)cc2Cl)c1-c1ccc(Cl)cc1 | 5120 nM | – | – | – | –
8 | CCCNC(=O)N1CCC[C@H](NC(=O)c2nn(-c3ccc(Cl)cc3Cl)c(-c3ccc(Cl)cc3)c2C)C1 | 70 nM | 6.57 | 5.11 | 29 | –
9 | Cc1c(C(=O)N[C@@H]2CCCNC2)nn(-c2ccc(Cl)cc2Cl)c1-c1ccc(Cl)cc1 | 1170 nM | – | – | – | –
10 | CCCNC(=O)N1CCC(NC(=O)c2nn(-c3ccc(Cl)cc3Cl)c(-c3ccc(Cl)cc3)c2C)CC1 | 66.5 nM | 6.74 | 5.07 | 46 | –
11 | CCNC(=O)NC1(c2ccccc2)CCN(C(=O)c2nn(-c3ccc(Cl)cc3Cl)c(-c3ccc(Cl)cc3)c2C)CC1 | 10.8 nM | – | – | 12 | –
12 | CC(=O)N1CCC[C@H](NC(=O)c2nn(-c3ccc(Cl)cc3Cl)c(-c3ccc(Cl)cc3)c2C)C1 | 86 nM | 7.41 | 5.36 | 111 | 14%
13 | Cc1c(C(=O)NCC2CCC(CNC(=O)NC(C)C)CC2)nn(-c2ccc(Cl)cc2Cl)c1-c1ccc(Cl)cc1 (stereo unspecified) | 351 nM | – | – | – | –
14 | CC(=O)NC1(c2ccccc2)CCN(C(=O)c2nn(-c3ccc(Cl)cc3Cl)c(-c3ccc(Cl)cc3)c2C)CC1 | 201 nM | – | – | 3.4 | –
15 | CCCNC(=O)NCC1CCC(CNC(=O)c2nn(-c3ccc(Cl)cc3Cl)c(-c3ccc(Cl)cc3)c2C)CC1 (stereo unspecified) | 486 nM | – | – | – | –
16 | Cc1c(C(=O)NC2CCN(S(C)(=O)=O)CC2)nn(-c2ccc(Cl)cc2Cl)c1-c1ccc(Cl)cc1 | 269 nM | – | – | – | –
17 | Cc1c(C(=O)N2CCC(NS(C)(=O)=O)(c3ccccc3)CC2)nn(-c2ccc(Cl)cc2Cl)c1-c1ccc(Cl)cc1 | 3.5 nM | – | – | 5.6 | 3%
18 | CCCCCCNC(=O)NC1(c2ccccc2)CCN(C(=O)c2nn(-c3ccc(Cl)cc3Cl)c(-c3ccc(Cl)cc3)c2C)CC1 | 0.5 nM | – | – | 62 | < 1%
19 | CCCCNC(=O)N1CCC(NC(=O)c2nn(-c3ccc(Cl)cc3Cl)c(-c3ccc(Cl)cc3)c2C)CC1 | 78.1 nM | 6.73 | 5.06 | 47 | –
20 | CCCNC(=O)N1CCC[C@@H](NC(=O)c2nn(-c3ccc(Cl)cc3Cl)c(-c3ccc(Cl)cc3)c2C)C1 | 27 nM | 6.87 | 5.51 | 23 | –
21 | Cc1c(C(=O)N[C@H]2CCCN(C(=O)OC(C)(C)C)C2)nn(-c2ccc(Cl)cc2Cl)c1-c1ccc(Cl)cc1 | 842 nM | – | – | – | –
22 | CCNC(=O)NCC1CCC(CNC(=O)c2nn(-c3ccc(Cl)cc3Cl)c(-c3ccc(Cl)cc3)c2C)CC1 (stereo unspecified) | 135 nM | – | – | – | –
23 | Cc1c(C(=O)N[C@@H]2CCCN(C(=O)OC(C)(C)C)C2)nn(-c2ccc(Cl)cc2Cl)c1-c1ccc(Cl)cc1 | 52 nM | 7.65 | 5.17 | 302 | < 1%

Row | SMILES | Ke (Cannabinoid receptor 1 [1]) | pKi (Cannabinoid receptor 1 [2]) | pKi (Cannabinoid receptor 2) | Ratio Ki (Homo sapiens) | permeability (MDCK)
24 | Cc1c(C(=O)N[C@H]2CCCN(C(=O)NC(C)(C)C)C2)nn(-c2ccc(Cl)cc2Cl)c1-c1ccc(Cl)cc1 | 206 nM | – | – | – | –
25 | Cc1c(C(=O)N2CCC(NC(=O)NC(C)C)(c3ccccc3)CC2)nn(-c2ccc(Cl)cc2Cl)c1-c1ccc(Cl)cc1 | 0.7 nM | – | – | 364 | –
26 | CCNC1(C(N)=O)CCN(c2ncnc3c2nc(-c2ccccc2Cl)n3-c2ccc(Cl)cc2)CC1 [OTENABANT] | – | – | – | – | 90%
27 | Cc1c(C(=O)N[C@H]2CCCNC2)nn(-c2ccc(Cl)cc2Cl)c1-c1ccc(Cl)cc1 | 1880 nM | – | – | – | –
28 | Cc1c(C(=O)N2CCC(NC(=O)Nc3ccc(F)cc3)(c3ccccc3)CC2)nn(-c2ccc(Cl)cc2Cl)c1-c1ccc(Cl)cc1 | 89 nM | 6.21 | 4.70 | 33 | –
29 | CCNC1(C(N)=O)CCN(C(=O)c2nn(-c3ccc(Cl)cc3Cl)c(-c3ccc(Cl)cc3)c2C)CC1 | 91 nM | – | – | 28.3 | –
30 | Cc1c(C(=O)N2CCC(NC(=O)Nc3ccc(N(C)C)cc3)(c3ccccc3)CC2)nn(-c2ccc(Cl)cc2Cl)c1-c1ccc(Cl)cc1 | 264 nM | 5.83 | 4.79 | 11 | –
31 | CCCCNC(=O)NC1(c2ccccc2)CCN(C(=O)c2nn(-c3ccc(Cl)cc3Cl)c(-c3ccc(Cl)cc3)c2C)CC1 | 0.4 nM | – | – | 178 | < 1%
32 | Cc1c(C(=O)NC2CCN(C(=O)NC(C)C)CC2)nn(-c2ccc(Cl)cc2Cl)c1-c1ccc(Cl)cc1 | 16.7 nM | 7.07 | 5.01 | 114 | 14%
33 | CC(=O)N1CCC(NC(=O)c2nn(-c3ccc(Cl)cc3Cl)c(-c3ccc(Cl)cc3)c2C)CC1 | 195 nM | 7.19 | 5.65 | 34.2 | –
34 | CCNC(=O)N1CCC(NC(=O)c2nn(-c3ccc(Cl)cc3Cl)c(-c3ccc(Cl)cc3)c2C)CC1 | 20.5 nM | 6.78 | 5.24 | 35 | –
35 | Cc1c(C(=O)NCC2CCC(CNC(=O)NC(C)(C)C)CC2)nn(-c2ccc(Cl)cc2Cl)c1-c1ccc(Cl)cc1 (stereo unspecified) | 150 nM | – | – | – | –
36 | CCNC(=O)N1CCC[C@H](NC(=O)c2nn(-c3ccc(Cl)cc3Cl)c(-c3ccc(Cl)cc3)c2C)C1 | 280 nM | – | – | – | –
37 | Cc1c(C(=O)N[C@@H]2CCCN(C(=O)NC(C)C)C2)nn(-c2ccc(Cl)cc2Cl)c1-c1ccc(Cl)cc1 | 31.3 nM | 7.01 | 5.38 | 43 | –
38 | Cc1c(C(=O)N[C@H]2CCCN(C(=O)NC(C)C)C2)nn(-c2ccc(Cl)cc2Cl)c1-c1ccc(Cl)cc1 | 265 nM | – | – | – | –
39 | Cc1c(C(=O)N2CCC(NC(=O)NC3CCCCC3)(c3ccccc3)CC2)nn(-c2ccc(Cl)cc2Cl)c1-c1ccc(Cl)cc1 | 12 nM | – | 4.70 | 25 | –
40 | Cc1c(C(=O)N2CCC(NC(=O)Nc3ccc(C#N)cc3)(c3ccccc3)CC2)nn(-c2ccc(Cl)cc2Cl)c1-c1ccc(Cl)cc1 | > 10000 nM | – | – | – | –
41 | CCCCNC(=O)N1CCC[C@@H](NC(=O)c2nn(-c3ccc(Cl)cc3Cl)c(-c3ccc(Cl)cc3)c2C)C1 | 118 nM | 6.90 | 5.52 | 24 | –
42 | Cc1c(C(=O)N2CCC(N)(c3ccccc3)CC2)nn(-c2ccc(Cl)cc2Cl)c1-c1ccc(Cl)cc1 | 485 nM | – | – | 10.8 | –
43 | Cc1c(C(=O)NC2CCN(C(N)=O)CC2)nn(-c2ccc(Cl)cc2Cl)c1-c1ccc(Cl)cc1 | 4100 nM | – | – | – | –
44 | CCCNC(=O)NC1(c2ccccc2)CCN(C(=O)c2nn(-c3ccc(Cl)cc3Cl)c(-c3ccc(Cl)cc3)c2C)CC1 | 0.4 nM | – | – | 39 | –
45 | CC(=O)N1CCC[C@@H](NC(=O)c2nn(-c3ccc(Cl)cc3Cl)c(-c3ccc(Cl)cc3)c2C)C1 | 530 nM | – | – | – | –
